Screening data deposited in PubChem by Broad Institute.
Most compounds without a hit are left out; they make up all but 3% or so of the library.
Ecoli rRNA inh = reduced GFP signal of wild-type E. coli, primary screen, bacterial rRNA inhibitor project, GFP/RFP fluorescence, OD600, single point; GFP signal change (wild-type ribosome), % (no concentration beside the values); AID 720706, 2013; E. coli WT GFP vs humanized-ribosome RFP mutants, 24 h; active compounds read low; DMSO median 0, no signal -100; hit rate 1.6% among 350,000;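 active = significant combined selectivity score with lowered wild-type GFP, culture density cut under 30%, mutant RFP and density less affected; inactive = any of these conditions unmet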
SIRT5 block = SIRT5 desuccinylase inhibitors, primary screen, biochemical, fluorescence imaging, single point, set 5; NAD-dependent protein deacylase sirtuin-5, mitochondrial (Homo sapiens), Q9NXA8; Purified SirT5, succinyl-peptide AMC, trypsin-coupled fluorescence; inhibition, % at 15 µM; hit rate 1.1% among 330,000; in the data active = inhibition above about 15%
Target sequence (Q9NXA8 whole entry, looked up): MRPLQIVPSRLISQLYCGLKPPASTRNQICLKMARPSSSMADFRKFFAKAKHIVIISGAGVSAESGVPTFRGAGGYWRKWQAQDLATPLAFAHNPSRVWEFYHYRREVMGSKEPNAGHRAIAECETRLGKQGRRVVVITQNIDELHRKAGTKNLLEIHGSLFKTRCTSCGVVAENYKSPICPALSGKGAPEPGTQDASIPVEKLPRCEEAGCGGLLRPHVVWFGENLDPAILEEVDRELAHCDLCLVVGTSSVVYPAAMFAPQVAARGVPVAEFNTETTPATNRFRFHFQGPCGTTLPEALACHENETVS
S100A4 MyoIIA = inhibitors of S100A4-myosin IIA peptide binding, primary screen, biochemical, fluorescence polarization, TAMRA-MyoIIA peptide; AID 652163, 2013; hit rate 0.14% among 360,000; inhibition, % at 10.7 µM;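 active = mean inhibition of at least 70% across replicates, with every replicate also reaching that level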
Target sequence (P26447 whole entry, looked up): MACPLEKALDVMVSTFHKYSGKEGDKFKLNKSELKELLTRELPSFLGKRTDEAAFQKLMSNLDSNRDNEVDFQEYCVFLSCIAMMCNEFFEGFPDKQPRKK
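Test system – S100A4 monomer (human) · Compound – single-point compound testing · Schedule – 5 min incubation before reading · Probe or stimulus – TAMRA-labelled myosin IIA heavy-chain peptide probe, 5 nM · Benchmarks – neutral control DMSO, positive control TFP · Medium – Calcium-containing HEPES buffer, pH 7.2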
PGC1a acetyl inh = inhibitors of PGC1a acetylation signal, primary screen, cell-based, U2OS, AlphaScreen, inhibitor mode | AlphaScreen anti-acetyl-lysine; with virally co-expressed GCN5 acetyltransferase | inhibition, % at 15.6 µM | hit rate 0.17% among 350,000 | AID 651687, 2012;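 active = every replicate shows inhibition of at least 40%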;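 also: 0% = neutral control wells and 100% = positive control wells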
Cneo AK release = Cryptococcus neoformans cell lysis inducers, primary screen, AK release luminescence, single concentration. hit rate 0.2% among 360,000. C. neoformans lysis, adenylate kinase release luminescence, 4 h; normalised: neutral wells 0, clomiphene wells 100. lysis activity, % at 15 µM. AID 651654, 2012;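 active = mean lysis activity across replicates of at least 80%, whatever share of replicates individually reach that level; inactive = mean lysis activity below 80%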
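Signal: Adenylate kinase release luminescence | Assay system: Log-phase Cryptococcus neoformans yeast cells | Input: Cells at 5 × 10^6 per mL | Buffer or medium: Fresh YPD growth medium | Compound: Single dose | Schedule: Static 4 h at 37 °C with compound, 1 h detection | Controls: Clomiphene | Read-out: Luminescence rise reflecting yeast cell lysis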
C2C12 statin = suppressors of statin myotoxicity in C2C12 myotubes, primary screen, cell-based, single point, plate reader; C2C12 myotubes + simvastatin, ATP luminescence, 48 h; scaled: DMSO 0, geranylgeraniol control 100; rescue of ATP level, % at 7.49 µM; hit rate 0.78% among 330,000;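 active = mean ATP rescue above about 67%, or every replicate alone reaching that limit, limit read from the data, passing the limit was not always enough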;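 also: myotubes were challenged with 10 µM simvastatin during compound exposure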
The depositor's hits bear a star; x = not tested or not shown.

SMILES | Ecoli rRNA inh | SIRT5 block | S100A4 MyoIIA | PGC1a acetyl inh | Cneo AK release | C2C12 statin
O=C(NCC1CCCO1)c1nn2c(C(F)(F)F)cc(-c3cccs3)nc2c1Cl (stereo not drawn) | 12.4 | -5.5 | -7.2 | 0.3 | 0.5 | -33.2
Cc1ccccc1S(=O)(=O)N1C[C@H](O)COC[C@H]2O[C@@H](CC(=O)NCCc3ccccc3)CC[C@@H]21 | -5.3 | 5.1 | 19.2 | -3.9 | -0.1 | -10.9
C[C@H](CO)N1C[C@H](C)[C@@H](CN(C)Cc2ccc(Cl)c(Cl)c2)Oc2c(NC(=O)Nc3ccc(C(F)(F)F)cc3)cccc2C1=O | -0.5 | 2.8 | 7.9 | 6.0 | -1.5 | x
CC(=O)N(C)C[C@@H]1Oc2cc(C#Cc3cccnc3)ccc2S(=O)(=O)N([C@H](C)CO)C[C@H]1C | 1.1 | 8.6 | -5.8 | 22.8 | -1.3 | 10.2
C[C@H](CO)N1C[C@H](C)[C@H](CN(C)C(=O)C2CC2)Oc2cc(C#CCN(C)C)ccc2S1(=O)=O | 3.3 | x | x | 1.2 | x | 11.4
CC(C)C(NC(=O)OCc1ccccc1)C(=O)NC(Cc1ccc(O)cc1)C(=O)O (stereo not drawn) | 18.8 | -4.1 | -9.3 | -3.2 | 5.2 | 0.0
O=C(c1ccc2c(c1)OCO2)N1CC(=O)N2[C@@H](CO)[C@@H](c3ccc(C#CCC4CCCC4)cc3)[C@@H]2C1 | -10.7 | 10.8 | 5.3 | -7.9 | x | x
CCOc1ccc(-c2nc(CSCC(=O)NCCN3CCOCC3)c(C)o2)cc1 | x | x | x | 10.5 | x | 101.7*
C[C@@H]1CCCCO[C@H](CN(C)S(=O)(=O)c2ccc(F)cc2)[C@H](C)CN([C@@H](C)CO)C(=O)c2cc(NC(=O)CCCN(C)C)ccc2O1 | 1.2 | -4.0 | 7.1 | 6.3 | -10.5 | x
CN(C)CC#Cc1ccc([C@@H]2[C@@H](CO)N3CCCCN(C(=O)CN(C)C)C[C@H]23)cc1 | 8.3 | 24.8* | 6.9 | 4.0 | -2.1 | -11.6
Cc1csc(SC(C)c2nc3scc(-c4ccccc4)c3c(=O)[nH]2)n1 (stereo not drawn) | -23.6* | -4.0 | -2.2 | -10.5 | x | 8.4
CC1=CC(C)(C)N=C(NC#N)N1 | x | x | x | 5.0 | 4.7 | 103.8*
C/C(=N\Nc1ccc(C(=O)O)cc1)c1ccc(Cl)s1 | -3.5 | 23.4* | -1.9 | x | -0.3 | -4.4
C[C@H]1CN([C@@H](C)CO)C(=O)Cc2cc(NS(=O)(=O)c3ccc(Cl)cc3)ccc2O[C@@H]1CN(C)C(=O)NC1CCCCC1 | -1.9 | -0.7 | -7.5 | -5.3 | -0.7 | 6.4
CCNC(=O)C[C@@H]1CC[C@H]2[C@@H](COC[C@@H](O)CN2C(=O)C2CC2)O1 | 4.4 | -5.7 | 8.1 | 0.4 | -3.8 | 0.4
CCCNC(=O)C[C@H]1CC[C@H]2[C@@H](COC[C@@H](O)CN2Cc2cccc(F)c2)O1 | 2.3 | -1.6 | 6.5 | -0.4 | -0.7 | -7.9
O=S(=O)(Nc1ccc(-n2cccc2)cc1)c1ccc(Cl)c(Cl)c1 | -45.2* | 4.9 | -6.8 | 3.0 | x | 18.3
COc1ccc(-c2cn(CC(=O)N3CCC4(CC3)C(=O)NCN4c3ccccc3)nn2)cc1OC | x | 3.1 | 3.5 | x | 1.3 | x
COc1cccc(-c2nnc(N(C)C(=O)C3CCOC3)s2)c1 (stereo not drawn) | x | x | x | -21.0 | 0.4 | 97.1*
Cc1ccc(S(=O)(=O)N2[C@@H](c3ccccc3F)C(C(=O)O)=CC[C@H]2c2cccs2)cc1 | -16.4* | -0.9 | -5.0 | x | 0.9 | 0.0
C[C@H]1CN([C@@H](C)CO)S(=O)(=O)c2ccc(-c3ccc(C(=O)N(C)C)cc3)cc2O[C@@H]1CN(C)C(=O)Nc1ccccc1F | -0.9 | -10.4 | -92.8 | 1.3 | -0.1 | 1.0
COc1ccc(N2CCN(C(=O)C(=O)c3cccc([N+](=O)[O-])c3)CC2)cc1 | -4.6* | x | 2.3 | x | x | x
C[C@@H]1CCCCO[C@H](CN(C)Cc2ccccc2)[C@H](C)CN([C@H](C)CO)C(=O)c2cc(NC(=O)Nc3ccc(C(F)(F)F)cc3)ccc2O1 | 0.9 | -2.2 | 3.7 | 7.7 | -16.3 | x
CCCNC(=O)N1C[C@@H](C)[C@H](OC)CN(C)C(=O)c2cc(NS(=O)(=O)CC)ccc2OC[C@@H]1C | 2.4 | -6.4 | 4.8 | x | -1.7 | -6.2
CCCS(=O)(=O)c1c(S(=O)(=O)CCC)c2c(C)cccn2c1C(=O)N/N=C/c1cc(O)cc(O)c1 | -20.9* | x | -6.0 | 11.9 | -0.5 | 19.5
SMILES | Ecoli rRNA inh | SIRT5 block | S100A4 MyoIIA | PGC1a acetyl inh | Cneo AK release | C2C12 statin
Cc1noc(C)c1NC(=O)N(C)C[C@@H]1OCCCC[C@@H](C)Oc2ccc(NC(=O)Nc3ccc4c(c3)OCO4)cc2C(=O)N([C@H](C)CO)C[C@@H]1C | 0.9 | -2.4 | 26.6 | 19.9 | 0.6 | -13.9
CN(C[C@H]1[C@H](c2ccccc2)[C@@H](CO)N1C(=O)C1CC1)C(=O)c1ccccn1 | 3.8 | x | x | 5.1 | -0.1 | -6.8
Cc1nn(-c2ccccc2)c2[nH]c(=O)cc(C(F)(F)F)c12 | -24.8 | 76.4* | 2.0 | -3.5 | 0.6 | -8.2
CNc1cc(C)nc(-n2nc(C)cc2C)n1 | x | x | x | -11.1 | 16.5 | -6.0
COc1ccc(NC(=O)C2CCCN2c2ccc(OC)c(OC)c2)cc1OC (stereo not drawn) | x | x | x | -13.7 | 2.3 | 80.2*
CO[C@H]1CN(C)C(=O)c2cc(NC(=O)c3ccccc3F)ccc2OC[C@H](C)N(C(C)=O)C[C@H]1C | 3.7 | 0.0 | -9.7 | 0.0 | 95.2* | -2.1
COc1cccc(CNC(=O)CN2c3cccc4cccc(c34)S2(=O)=O)c1 | -36.8* | -2.8 | -5.0 | 4.2 | -0.9 | -3.3
COc1ccc(C(C)C)cc1S(=O)(=O)NCC1CCCO1 (stereo not drawn) | -0.7 | 15.3* | -2.9 | 0.8 | -1.0 | 17.0
COc1ccc(S(=O)(=O)N2CCCCN3[C@H](C2)[C@@H](c2ccc(C#CCC(C)C)cc2)[C@@H]3CO)cc1 | 7.2 | x | x | -17.5 | 0.7 | x
COc1ccc(CCNC(=O)Cn2ccc3c(OC)cccc3c2=O)cc1OC | 1.2 | 21.1* | -1.1 | 1.2 | x | x
CCC(=O)NC(c1cccs1)c1ccc2cccnc2c1O (stereo not drawn) | -49.9 | -5.5 | -9.0 | 47.4* | x | x
Cc1ccc(NC(=O)CN2C(=O)S/C(=C\c3ccc(OCC(=O)O)c(Br)c3)C2=O)cc1 | 5.6 | 17.1* | -8.4 | 6.2 | -0.1 | 1.0
O=C(NN=C1c2ccccc2-c2ccccc21)c1ccccc1 | -32.4* | 4.2 | 0.7 | 0.9 | 41.1 | -29.1
O=C(NC[C@H]1CC[C@H]2[C@H](CN2C(=O)Cc2ccncc2)O1)C1CCOCC1 | x | 0.0 | -1.3 | x | x | x
